Test results from ChEMBL document CHEMBL1144594, “Synthesis and biological evaluation of 4-amino derivatives of benzimidazoquinoxaline, benzimidazoquinoline, and benzopyrazoloquinazoline as potent IKK inhibitors” (Bioorg Med Chem Lett, 2007).
Active and inactive are the calls of the source. The calls are words filed in the database; no cut-off is given here.

Legend:
[1] = target: T1, Inhibitor of nuclear factor kappa-B kinase subunit beta (Homo sapiens, UniProt O14920); experiment: Inhibition of IKK2
T1 sequence (O14920 whole entry): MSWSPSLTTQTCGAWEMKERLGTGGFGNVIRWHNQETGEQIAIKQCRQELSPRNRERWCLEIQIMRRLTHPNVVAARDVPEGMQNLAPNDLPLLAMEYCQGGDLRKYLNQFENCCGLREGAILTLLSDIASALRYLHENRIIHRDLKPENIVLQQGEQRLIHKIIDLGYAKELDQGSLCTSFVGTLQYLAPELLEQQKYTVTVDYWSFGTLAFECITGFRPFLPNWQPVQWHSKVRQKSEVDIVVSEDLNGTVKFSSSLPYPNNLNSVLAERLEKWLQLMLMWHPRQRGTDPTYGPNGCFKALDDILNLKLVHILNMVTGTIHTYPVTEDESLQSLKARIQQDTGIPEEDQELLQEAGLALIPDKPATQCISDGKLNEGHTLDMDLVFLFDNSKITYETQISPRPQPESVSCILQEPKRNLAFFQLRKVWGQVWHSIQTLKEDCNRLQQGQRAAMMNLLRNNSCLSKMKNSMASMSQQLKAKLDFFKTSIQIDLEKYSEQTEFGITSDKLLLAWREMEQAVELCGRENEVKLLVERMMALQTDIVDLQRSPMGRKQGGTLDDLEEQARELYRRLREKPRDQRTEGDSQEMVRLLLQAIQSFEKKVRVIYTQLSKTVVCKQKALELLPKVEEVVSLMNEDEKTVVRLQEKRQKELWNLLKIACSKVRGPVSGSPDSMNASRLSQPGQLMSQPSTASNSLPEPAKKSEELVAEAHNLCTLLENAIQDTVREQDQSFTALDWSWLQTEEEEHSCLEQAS
Method in brief: (§1)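 Enzyme (IKK-2 or IKK-1, typically 0.5 µg/mL final) added at 30 °C to 50 µg/mL GST-IκBα substrate and 20 µM ATP. Read-out is GST-IκBα phosphorylation. IC50 is from a single experiment.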

[2] = target: T1, Inhibitor of nuclear factor kappa-B kinase subunit beta; experiment: Inhibition of LPS-induced TNFalpha secretion in THP1 cells; format: functional, cell-based, THP-1
[3] = target: T2, Inhibitor of nuclear factor kappa-B kinase subunit alpha (Homo sapiens, UniProt O15111); experiment: Inhibition of IKK1; method in brief: as §1
T2 sequence (O15111 whole entry): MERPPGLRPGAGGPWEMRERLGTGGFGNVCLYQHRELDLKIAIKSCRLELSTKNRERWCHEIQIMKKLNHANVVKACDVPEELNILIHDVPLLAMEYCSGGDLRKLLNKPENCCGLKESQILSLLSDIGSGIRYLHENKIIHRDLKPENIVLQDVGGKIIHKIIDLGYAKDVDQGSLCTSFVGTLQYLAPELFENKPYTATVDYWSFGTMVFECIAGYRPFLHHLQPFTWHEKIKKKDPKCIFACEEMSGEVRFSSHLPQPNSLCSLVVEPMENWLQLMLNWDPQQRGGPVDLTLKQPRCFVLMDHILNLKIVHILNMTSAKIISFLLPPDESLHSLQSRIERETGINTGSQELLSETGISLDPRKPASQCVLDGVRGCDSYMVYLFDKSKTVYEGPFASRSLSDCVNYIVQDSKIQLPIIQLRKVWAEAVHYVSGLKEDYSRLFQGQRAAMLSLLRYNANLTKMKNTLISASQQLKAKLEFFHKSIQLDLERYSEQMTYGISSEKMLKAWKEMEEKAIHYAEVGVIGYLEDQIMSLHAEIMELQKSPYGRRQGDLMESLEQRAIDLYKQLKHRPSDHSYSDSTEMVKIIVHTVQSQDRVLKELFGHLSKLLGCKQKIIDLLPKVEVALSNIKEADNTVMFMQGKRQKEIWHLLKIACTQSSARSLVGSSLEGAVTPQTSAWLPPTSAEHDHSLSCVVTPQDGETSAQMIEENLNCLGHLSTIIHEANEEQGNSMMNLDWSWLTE

Homo sapiens = species on record: Homo sapiens; experiment: Selectivity for human IKK2 over human IKK1
Mus musculus [4] = experiment: Reduction of LPS-induced serum TNFalpha levels in BALB/c mouse at 100 mg/kg, po relative to control; format: functional, organism-based; design: dose 100 mg/kg
Method in brief: (§2)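 Female BALB/c mice, 6–8 weeks old, got inhibitor in 0.2 mL aqueous solution by oral gavage. One hour later they were challenged ip with 1 µg E. coli O111:B4 LPS in 500 µL PBS. Serum was taken 90 min after challenge and TNF-α measured by EIA. Inhibition is relative to vehicle-only LPS-challenged controls.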

Mus musculus [5] = experiment: Reduction of LPS-induced serum TNFalpha levels in BALB/c mouse at 30 mg/kg, po relative to control; format: functional; design: scale not given: the % may be the effect or the level left; method in brief: as §2
[6] = target: T3, Inhibitor of nuclear factor kappa-B kinase subunit epsilon (Homo sapiens) (UniProt Q14164); experiment: Inhibition of IKKepsilon at 50 uM
T3 sequence (whole entry): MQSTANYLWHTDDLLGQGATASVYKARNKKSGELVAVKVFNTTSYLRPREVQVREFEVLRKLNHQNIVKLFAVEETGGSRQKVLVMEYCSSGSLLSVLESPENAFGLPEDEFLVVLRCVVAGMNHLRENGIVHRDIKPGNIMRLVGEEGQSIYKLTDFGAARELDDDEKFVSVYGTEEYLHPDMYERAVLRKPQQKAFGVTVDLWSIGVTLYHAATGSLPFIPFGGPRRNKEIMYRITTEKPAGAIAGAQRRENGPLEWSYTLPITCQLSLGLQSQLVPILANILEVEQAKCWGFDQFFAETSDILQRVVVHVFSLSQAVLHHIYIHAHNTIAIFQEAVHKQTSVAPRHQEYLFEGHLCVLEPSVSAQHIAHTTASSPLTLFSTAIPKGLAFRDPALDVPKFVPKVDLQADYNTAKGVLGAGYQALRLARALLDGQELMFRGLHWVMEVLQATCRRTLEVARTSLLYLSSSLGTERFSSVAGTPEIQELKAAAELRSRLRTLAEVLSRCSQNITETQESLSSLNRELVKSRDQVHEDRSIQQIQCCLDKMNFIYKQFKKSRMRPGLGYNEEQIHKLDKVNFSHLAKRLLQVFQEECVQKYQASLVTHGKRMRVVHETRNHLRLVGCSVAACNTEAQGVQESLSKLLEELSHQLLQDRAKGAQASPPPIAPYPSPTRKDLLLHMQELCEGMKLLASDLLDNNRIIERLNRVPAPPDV

[7] = target: Tyrosine-protein kinase Lck (Homo sapiens) (UniProt P06239); experiment: Inhibition of LCK at 50 uM
Sequence of Tyrosine-protein kinase Lck (Homo sapiens) (P06239 2-509 limits assumed): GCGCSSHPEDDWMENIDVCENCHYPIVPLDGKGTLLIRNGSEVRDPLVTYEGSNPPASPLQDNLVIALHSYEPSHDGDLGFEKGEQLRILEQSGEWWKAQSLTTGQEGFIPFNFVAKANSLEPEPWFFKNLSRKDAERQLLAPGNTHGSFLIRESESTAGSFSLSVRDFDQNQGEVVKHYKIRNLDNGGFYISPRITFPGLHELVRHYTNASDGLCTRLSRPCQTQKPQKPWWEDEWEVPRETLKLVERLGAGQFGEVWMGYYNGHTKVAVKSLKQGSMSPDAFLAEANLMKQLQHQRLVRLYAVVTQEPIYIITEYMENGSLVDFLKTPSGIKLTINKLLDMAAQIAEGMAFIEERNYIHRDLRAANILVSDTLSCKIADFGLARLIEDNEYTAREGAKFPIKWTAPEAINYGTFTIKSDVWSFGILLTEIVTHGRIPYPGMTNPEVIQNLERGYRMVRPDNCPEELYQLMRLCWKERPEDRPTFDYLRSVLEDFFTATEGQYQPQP

[8] = target: T4, Tyrosine-protein kinase ITK/TSK (Homo sapiens) (UniProt Q08881); experiment: Inhibition of EMT at 50 uM
T4 sequence (whole entry): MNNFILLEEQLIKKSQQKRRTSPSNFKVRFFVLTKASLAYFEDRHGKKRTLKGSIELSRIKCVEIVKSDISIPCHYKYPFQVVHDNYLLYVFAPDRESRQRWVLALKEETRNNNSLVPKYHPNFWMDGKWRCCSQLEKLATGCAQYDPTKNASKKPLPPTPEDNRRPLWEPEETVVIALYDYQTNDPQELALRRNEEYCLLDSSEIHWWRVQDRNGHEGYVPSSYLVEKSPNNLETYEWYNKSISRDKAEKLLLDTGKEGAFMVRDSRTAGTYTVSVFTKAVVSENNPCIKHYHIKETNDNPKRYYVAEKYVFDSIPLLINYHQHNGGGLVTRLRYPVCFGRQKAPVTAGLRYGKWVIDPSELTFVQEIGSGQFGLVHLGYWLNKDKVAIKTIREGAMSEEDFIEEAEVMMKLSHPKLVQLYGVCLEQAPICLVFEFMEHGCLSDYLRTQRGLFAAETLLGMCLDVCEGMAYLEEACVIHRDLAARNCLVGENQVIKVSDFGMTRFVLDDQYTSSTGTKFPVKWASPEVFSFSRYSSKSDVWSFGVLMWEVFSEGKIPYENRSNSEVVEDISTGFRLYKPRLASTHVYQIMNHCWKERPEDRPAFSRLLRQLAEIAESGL

Mus musculus [9] = experiment: Reduction of LPS-induced serum TNFalpha levels in BALB/c mouse at 10 mg/kg, po relative to control; format: functional; design: scale not given: the % may be the effect or the level left; method in brief: as §2

Row | Structure (SMILES) | IC50 [1] [nM] | IC50 [2] [nM] | IC50 [3] [nM] | also measured
1 | CNCCNc1nc2cc3ccccc3cc2c2c(C)cnn12 | 35 | 1500 |  | 
2 | CNc1nc2cc3ccccc3cc2c2c(C)cnn12 | 11 | 8300 |  | 
3 | Cc1ccc2nc(NCCN)c3ncc(C)n3c2c1.Cl |  |  |  | Activity (Mus musculus [4]): Active; Activity (Mus musculus [5]): 50%
4 | Cn1cnc2c(NCCN)nc3cc4ccccc4cc3c21 | 58 | 5900 | 1600 | 

The remaining compounds from weak to strong by IC50 [2], led by results:

Row | IC50 [1] [nM] | IC50 [2] [nM] | IC50 [3] [nM] | Structure (SMILES) | also measured
5 | 18 | 1400 | 870 | Cc1cnc2c(NCCO)nc3cc4ccccc4cc3n12 | Ratio IC50 (Homo sapiens): 48
6 | 23 | 1000 | 390 | CNCCNc1nc2cc3ccccc3cc2n2c(C)cnc12 | Activity [6]: inactive; Activity (Mus musculus [4]): Active; Activity [7]: inactive; Activity [8]: inactive
7 |  | 950 | 990 | CNc1nc2cc3ccccc3cc2c2c1ncn2C | 
8 | 46 | 600 |  | Cc1cnc2c(NCCN3CCCCC3)nc3cc4ccccc4cc3n12 | 
9 | 18 | 340 |  | CNc1nc2cc3ccccc3cc2n2c(C)cnc12 | Activity (Mus musculus [9]): 50%; Ratio IC50 (Homo sapiens): 13
